Published values pooled from the literature.
Compare with care: the assays were run in different laboratories.
RIOK1: Serine/threonine-protein kinase RIO1 (RIOK1, Homo sapiens, UniProt Q9BRS2)
EP300: Histone acetyltransferase p300 (EP300, Homo sapiens, UniProt Q09472)

SMILES	target	test	setting	measurement	result
Nc1ncnc2occ(-c3ccc(NC(=O)Nc4cc(C(F)(F)F)ccc4F)cc3)c12	RIOK1	cell-free assay, inhibitor	20 µM	remaining signal	89%
CN(C)C1CCN(CC#Cc2nn(C3CCCC3)c3nc(NCc4ccccc4)ncc23)C1 (stereo not drawn)	Misshapen-like kinase 1 (MINK1, Homo sapiens, UniProt Q8N4C8)	enzyme activity, inhibitor, FRET	10 µM	inhibition	55%
CCN(CC)CCNC(=O)c1c(C)[nH]c(/C=C2\C(=O)Nc3ccc(F)cc32)c1C	Protein kinase C beta type (PRKCB, Homo sapiens, UniProt P05771)	enzyme activity, inhibitor	10 µM	inhibition	0%
Cc1cc(NC(=O)c2cccc3cc(-c4cccc5[nH]nc(N)c45)ccc23)ccc1F	Tyrosine-protein kinase ABL1 (ABL1, Homo sapiens, UniProt P00519)	enzyme activity, inhibitor	0.1 µM	activity vs control	85%
Oc1cccc(Nc2nc(-c3ccc(F)cc3F)cs2)c1	Androgen receptor (AR, Homo sapiens, UniProt P10275)	cell-free assay	10 µM	inhibition	26.5%
COc1cc(-c2cc(-c3ccc(N4CCNCC4)cc3)cnc2N)cc(OC)c1OC	Tyrosine-protein kinase ABL1 (ABL1, Homo sapiens, UniProt P00519, Y253F)	enzyme activity, inhibitor	1 µM	inhibition	95%
Oc1ccc(-c2nc(-c3ccncc3)c(-c3ccc(F)cc3)[nH]2)cc1	EP300	thermal stability, DSF	10 µM	ΔTm	0.33 °C
c1ccc([C@H]2O[C@H]2c2ccccc2)cc1	Epoxide hydrolase 1 (EPHX1, Homo sapiens, UniProt P07099)	enzyme activity, substrate	pH 9	Km	141 µM
Cc1ccc(C(=O)Nc2ccc(CN3CCN(C)CC3)c(C(F)(F)F)c2)cc1C#Cc1cnc2cccnn12	RIOK1	enzyme activity, inhibitor	23.5 nM	remaining activity	98%
NS(=O)(=O)c1ccc(Nc2nc(-c3ccc(F)cc3)c3ccccc3n2)cc1	EP300	binding, competition with immobilised ligand	1 µM	remaining binding	62%
Cc1cnc(NC2CCOCC2)nc1-n1cnc(C(=O)NC(CN)c2cc(F)cc(Cl)c2)c1 (stereo not drawn)	Tyrosine-protein kinase ABL1 (ABL1, Homo sapiens, UniProt P00519, M351T)	enzyme activity, inhibitor, radiometric	1 µM	remaining activity	95%
O=c1oc2c(O)c(O)cc3c(=O)oc4c(O)c(O)cc1c4c23	N-lysine methyltransferase KMT5A (KMT5A, Homo sapiens, UniProt Q9NQR1)	cell-free assay	10 µM	inhibition	2%
